In brackets after ≈: the same amount, converted by molar mass. Activity calls are given as the source filed them. No cut-off for these calls is given here.
What was measured:
[1] = system: Mycobacterium tuberculosis; test: Antimycobacterial activity against Mycobacterium tuberculosis H37Rv after 7 days by resazurin microtiter assay; assay type: functional; conditions: 168 h
Method in brief: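 M. tuberculosis H37Rv grown in 7H9 with 10% OADC at 37 °C to mid-log (OD600 0.4–0.6). Inoculum adjusted to McFarland no. 1, diluted 1:20. Compounds from DMSO stocks, final 0.39–100 μg/mL; rifampicin 0.004–1 μg/mL as control. After 7 days at 37 °C, 0.01% resazurin added, read 24 h later by fluorescence (530/590 nm). MIC = lowest concentration giving 90% inhibition.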

[2] = Binding affinity to Mycobacterium tuberculosis CYP121A1 expressed in Escherichia coli TG1 (DE3) by UV-visible scanning spectrophotometric analysis
Method in brief: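 Purified CYP121A1 (typically 3–5 μM) in 100 mM KPi, 200 mM KCl, pH 7.85, 0.004% Triton X-100, at 28 °C. Ligand added stepwise from DMSO stocks until no further spectral change. ΔAmax (peak minus trough of difference spectra) was plotted against [ligand] and fitted to a hyperbolic or Hill equation. Triplicate titrations were run and Kd was averaged.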

[3] = system: Mycobacterium tuberculosis; test: Binding affinity to Mycobacterium tuberculosis CYP121A1 expressed in Escherichia coli TG1 (DE3) assessed as Soret peak shift by UV-visible scanning spectrophotometric analysis
Method in brief: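 Purified CYP121A1 (typically 3–5 μM) titrated at 28 °C in 100 mM KPi, 200 mM KCl, pH 7.85, 0.004% Triton X-100. Ligand added stepwise from DMSO stocks until saturation. Spectra 250–800 nm were recorded. Soret shift was judged from the difference spectra, with a red shift taken as type II.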

| Structure (SMILES) | MIC90 [1] | Kd [2] | Activity [3] |
| --- | --- | --- | --- |
| Clc1ccccc1C(c1ccccc1)(c1ccccc1)n1ccnc1 [CLOTRIMAZOLE] | 20 µg/mL (≈ 58 µM) |  |  |
| Cc1ccc(-c2nn(-c3ccccc3)cc2Cn2cncn2)cc1 | > 100 µg/mL | 187 µM | 416 to 418 nm |
| OC(Cn1cncn1)(Cn1cncn1)c1ccc(F)cc1F [FLUCONAZOLE] | > 100 µg/mL |  |  |
| N#Cc1ccc(-c2nn(-c3ccccc3)cc2Cn2ccnc2)cc1 | 100 µg/mL (≈ 307 µM) | 45.9 µM | 416 to 418 nm |
| Ic1ccc(-c2nn(-c3ccccc3)cc2Cn2ccnc2)cc1 | 6.25 µg/mL (≈ 14.7 µM) | 13.6 µM | 416 to 422 nm |
| Clc1ccc(-c2nn(-c3ccccc3)cc2Cn2cncn2)cc1 | 25 µg/mL (≈ 74.4 µM) | 83.8 µM | 416 to 421 nm |
| Cc1ccc(-c2nn(-c3ccccc3)cc2Cn2ccnc2)cc1 | 12.5 µg/mL (≈ 39.8 µM) | 5.36 µM | 416 to 422 nm |
| Brc1ccc(-c2nn(-c3ccccc3)cc2Cn2cncn2)cc1 | 25 µg/mL (≈ 65.7 µM) | 193 µM | 416 to 418 nm |
| COc1ccc(-c2nn(-c3ccccc3)cc2Cn2ccnc2)cc1 | 25 µg/mL (≈ 75.7 µM) | 11.4 µM | 416 to 421 nm |
| Brc1ccc(-c2nn(-c3ccccc3)cc2Cn2ccnc2)cc1 | 6.25 µg/mL (≈ 16.5 µM) | 19.5 µM | 416 to 420 nm |
| O=C(NCCn1ccnc1)c1cn(-c2ccccc2)nc1-c1ccc(F)cc1 | > 100 µg/mL |  | inactive |
| COc1ccc(-c2nn(-c3ccccc3)cc2Cn2cncn2)cc1 | 25 µg/mL (≈ 75.4 µM) | 96.5 µM | 416 to 420 nm |
| c1ccc(-c2nn(-c3ccccc3)cc2Cn2cncn2)cc1 | 50 µg/mL (≈ 166 µM) | 73.5 µM | 416 to 422 nm |
| Fc1ccc(-c2nn(-c3ccccc3)cc2Cn2cncn2)cc1 | 25 µg/mL (≈ 78.3 µM) | 35.6 µM | 416 to 423 nm |
| Cc1ccc(-c2nn(-c3ccccc3)cc2C(=O)NCCn2ccnc2)cc1 | > 100 µg/mL | 290 µM | 416 to 418 nm |
| COc1ccc(-c2nn(-c3ccccc3)cc2C(=O)NCCn2ccnc2)cc1 | 100 µg/mL (≈ 258 µM) | 314 µM | 416 to 418 nm |
| Clc1ccc(-c2nn(-c3ccccc3)cc2Cn2ccnc2)cc1 | 12.5 µg/mL (≈ 37.3 µM) | 7.42 µM | 416 to 422 nm |
| O=C(NCCn1ccnc1)c1cn(-c2ccccc2)nc1-c1ccc(Cl)cc1 | > 100 µg/mL |  | inactive |
| c1ccc(-c2nn(-c3ccccc3)cc2Cn2ccnc2)cc1 | 12.5 µg/mL (≈ 41.6 µM) | 2.63 µM | 416 to 424 nm |
| Ic1ccc(-c2nn(-c3ccccc3)cc2Cn2cncn2)cc1 | 50 µg/mL (≈ 117 µM) |  | inactive |
| Fc1ccc(-c2nn(-c3ccccc3)cc2Cn2ccnc2)cc1 | 25 µg/mL (≈ 78.5 µM) | 4.16 µM | 416 to 424 nm |
| O=C(NCCn1ccnc1)c1cn(-c2ccccc2)nc1-c1ccccc1 | > 100 µg/mL | 394 µM | 416 to 418 nm |
| N#Cc1ccc(-c2nn(-c3ccccc3)cc2Cn2cncn2)cc1 | > 100 µg/mL |  | inactive |
